How the values were obtained:
Assay type in all cases: cell-based
[1] = molecular target: T1, 5-hydroxytryptamine receptor 1A (Homo sapiens, UniProt P08908); experiment: Displacement of [3H]-8-OH-DPAT from human 5-HT1A receptor expressed in HEK293 cells after 1 hr by beta-counting
T1 sequence (P08908 whole entry): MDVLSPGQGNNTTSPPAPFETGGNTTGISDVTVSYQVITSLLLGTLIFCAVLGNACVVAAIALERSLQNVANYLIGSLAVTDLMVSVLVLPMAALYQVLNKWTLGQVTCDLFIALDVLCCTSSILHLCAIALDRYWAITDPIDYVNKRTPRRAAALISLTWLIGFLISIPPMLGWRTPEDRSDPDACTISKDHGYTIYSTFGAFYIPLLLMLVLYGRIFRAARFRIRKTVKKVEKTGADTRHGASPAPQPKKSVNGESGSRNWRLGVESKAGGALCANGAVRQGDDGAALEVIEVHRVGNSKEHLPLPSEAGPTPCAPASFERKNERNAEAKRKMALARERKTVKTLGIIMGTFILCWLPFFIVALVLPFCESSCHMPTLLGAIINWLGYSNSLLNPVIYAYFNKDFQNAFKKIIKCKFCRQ
Method in brief: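 Human 5-HT1A receptor stably expressed in HEK293 cells; pellet homogenized in 20 vol buffer (50 mM Tris-HCl, 0.1 mM EDTA, 4 mM MgCl2, 0.1% ascorbate, pargyline), spun twice 35,000 g 20 min 4 °C, 15 min 37 °C between spins. Displacement of [3H]-8-OH-DPAT (187 Ci/mmol), 1 h room temperature; filtration, filter-bound radioactivity. Triplicate at 7-8 concentrations (10^-11–10^-4 M); Ki via Cheng-Prusoff.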

[2] = molecular target: 5-hydroxytryptamine receptor 7 (Homo sapiens, UniProt P34969); experiment: Displacement of [3H]-5-CT from human 5-HT7 receptor expressed in HEK293 cells after 1 hr by beta-counting
HEK293 [3] = experiment: Selectivity ratio of Ki for human 5-HT7 receptor expressed in HEK293 cells to Ki for human 5-HT1A receptor expressed in HEK293 cells
Method in brief: (§1)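 Ratios computed from Ki values from radioligand displacement in HEK293 membranes stably expressing human receptors: [3H]-8-OH-DPAT for 5-HT1A (1 h, room temperature) and [3H]-5-CT for 5-HT7b (1 h, 37 °C), filtration read-out. Each compound in triplicate at 7-8 concentrations (10^-11–10^-4 M); Ki by Cheng-Prusoff.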

HEK293 [4] = experiment: Selectivity ratio of Ki for human 5-HT1A receptor expressed in HEK293 cells to Ki for human 5-HT7 receptor expressed in HEK293 cells; method in brief: as §1

5-hydroxytryptamine receptor 7, sequence (P34969 whole entry): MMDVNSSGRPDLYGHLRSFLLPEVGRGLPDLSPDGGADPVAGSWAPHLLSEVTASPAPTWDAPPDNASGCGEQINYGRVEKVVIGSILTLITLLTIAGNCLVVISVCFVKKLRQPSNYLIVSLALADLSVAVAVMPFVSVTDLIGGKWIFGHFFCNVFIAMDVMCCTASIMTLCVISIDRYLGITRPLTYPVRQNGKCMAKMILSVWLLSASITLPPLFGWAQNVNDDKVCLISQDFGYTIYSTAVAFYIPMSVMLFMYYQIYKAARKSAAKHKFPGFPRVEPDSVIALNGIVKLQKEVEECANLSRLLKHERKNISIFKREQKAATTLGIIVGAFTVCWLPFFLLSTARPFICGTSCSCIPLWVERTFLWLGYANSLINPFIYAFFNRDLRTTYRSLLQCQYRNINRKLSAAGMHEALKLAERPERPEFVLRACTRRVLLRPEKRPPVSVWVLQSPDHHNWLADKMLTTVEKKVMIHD

Ki [1] | Ki [2] | SMILES | Ratio Ki (HEK293 [3]) | Ratio Ki (HEK293 [4])
18 nM | 51 nM | CSc1ccccc1N1CCN(CCCCC(=O)N2Cc3ccccc3C[C@H]2C(N)=O)CC1 | 3 | < 1
230 nM | 22 nM | NC(=O)[C@@H]1Cc2ccccc2CN1C(=O)CCCCCN1CCN(c2noc3ccccc23)CC1 | < 1 | 10
52 nM | 1870 nM | NC(=O)[C@@H]1CCCN1C(=O)CCCCN1CCN(c2ccccc2O)CC1 | 36 | < 1
77 nM | 579 nM | COc1ccccc1N1CCN(Cc2ccc(C(=O)N3Cc4ccccc4C[C@H]3C(N)=O)cc2)CC1 | 7 | < 1
12 nM | 302 nM | COc1ccccc1N1CCN(CCCCCC(=O)N2Cc3ccccc3C[C@H]2C(N)=O)CC1 | 25 | < 1
313 nM | 567 nM | CSc1ccccc1N1CCN(Cc2ccc(C(=O)N3CCC[C@H]3C(N)=O)cc2)CC1 | 2 | < 1
1910 nM | 295 nM | NC(=O)[C@@H]1Cc2ccccc2CN1C(=O)CCCCN1CCN(c2ccc(F)cc2)CC1 | < 1 | 6
377 nM | 18 nM | NC(=O)[C@@H]1Cc2ccccc2CN1C(=O)CCCCN1CCN(c2noc3ccccc23)CC1 | < 1 | 21
214 nM | 634 nM | COc1ccccc1N1CCN(CCCCC(=O)N2CCC[C@H]2C(N)=O)CC1 | 3 | < 1
107 nM | 551 nM | COc1ccccc1N1CCN(CCCCC(=O)N2Cc3ccccc3C[C@H]2C(N)=O)CC1 | 5 | < 1
232 nM | 1310 nM | NC(=O)[C@@H]1CCCN1C(=O)CCCCCN1CCN(c2ccccc2Cl)CC1 | 6 | < 1
47 nM | 163 nM | CSc1ccccc1N1CCN(CCCCC(=O)N2CCC[C@H]2C(N)=O)CC1 | 3 | < 1
89 nM | 28 nM | NC(=O)[C@@H]1Cc2ccccc2CN1C(=O)CCCCCCN1CCN(c2noc3ccccc23)CC1 | < 1 | 3
72 nM | 476 nM | NC(=O)[C@@H]1Cc2ccccc2CN1C(=O)CCCCCN1CCN(c2ccccc2O)CC1 | 7 | < 1
16 nM | 95 nM | NC(=O)[C@@H]1Cc2ccccc2CN1C(=O)CCCCCN1CCN(c2cccc(Cl)c2Cl)CC1 | 6 | < 1
38 nM | 478 nM | NC(=O)[C@@H]1CCCN1C(=O)CCCCCN1CCN(c2cccc(Cl)c2)CC1 | 13 | < 1
236 nM | 393 nM | NC(=O)[C@@H]1Cc2ccccc2CN1C(=O)CCCCCN1CCN(c2ccccc2Cl)CC1 | 2 | < 1
83 nM | 113 nM | NC(=O)[C@@H]1CCCN1C(=O)CCCCN1CCN(c2cccc(Cl)c2Cl)CC1 | < 1 | < 1
122 nM | 101 nM | NC(=O)[C@@H]1CCCN1C(=O)CCCCCCN1CCN(c2noc3ccccc23)CC1 | < 1 | 1
2910 nM | 108 nM | NC(=O)[C@@H]1CCCN1C(=O)CCCCN1CCN(c2noc3ccccc23)CC1 | < 1 | 27
44 nM | 1200 nM | COc1ccccc1N1CCN(CCCCCC(=O)N2CCC[C@H]2C(N)=O)CC1 | 27 | < 1

Second part, the compound before the results:

SMILES | Ki [1] | Ki [2] | Ratio Ki (HEK293 [3]) | Ratio Ki (HEK293 [4])
NC(=O)[C@@H]1CCCN1C(=O)CCCCCN1CCN(c2ccc(F)cc2)CC1 | 573 nM | 1190 nM | 2 | < 1
NC(=O)[C@@H]1CCCN1C(=O)CCCCCN1CCN(c2noc3ccccc23)CC1 | 214 nM | 50 nM | < 1 | 4
NC(=O)[C@@H]1CCCN1C(=O)CCCCCN1CCN(c2ccccc2F)CC1 | 141 nM | 3130 nM | 22 | < 1
NC(=O)[C@@H]1Cc2ccccc2CN1C(=O)c1ccc(CN2CCN(c3cccc(Cl)c3Cl)CC2)cc1 | 212 nM | 1200 nM | 6 | < 1
CSc1ccccc1N1CCN(CCCCCC(=O)N2CCC[C@H]2C(N)=O)CC1 | 14 nM | 153 nM | 11 | < 1
CSc1ccccc1N1CCN(CCCCCCC(=O)N2Cc3ccccc3C[C@H]2C(N)=O)CC1 | 2 nM | 111 nM | 55 | < 1
CSc1ccccc1N1CCN(Cc2ccc(C(=O)N3Cc4ccccc4C[C@H]3C(N)=O)cc2)CC1 | 122 nM | 148 nM | 1 | < 1
CSc1ccccc1N1CCN(CCCCCCC(=O)N2CCC[C@H]2C(N)=O)CC1 | 23 nM | 495 nM | 21 | < 1
CSc1ccccc1N1CCN(CCCCCC(=O)N2Cc3ccccc3C[C@H]2C(N)=O)CC1 | < 1 nM | 78 nM | > 78 | < 1
NC(=O)[C@@H]1Cc2ccccc2CN1C(=O)CCCCCN1CCN(c2ccc(F)cc2)CC1 | 643 nM | 107 nM | < 1 | 6
NC(=O)[C@@H]1CCCN1C(=O)CCCCCN1CCN(c2cccc(Cl)c2Cl)CC1 | 4 nM | 179 nM | 45 | < 1
COc1ccccc1N1CCN(Cc2ccc(C(=O)N3CCC[C@H]3C(N)=O)cc2)CC1 | 6310 nM | 4150 nM | < 1 | 2
NC(=O)[C@@H]1Cc2ccccc2CN1C(=O)CCCCN1CCN(c2ccc(Cl)cc2)CC1 | 211 nM | 223 nM | 1 | < 1
CSc1ccccc1N1CCN(CCCCCC(=O)NC2CCCc3ccccc32)CC1 (stereo unspecified) |  | 0.22 nM |  | 
NC(=O)[C@@H]1Cc2ccccc2CN1C(=O)CCCCCN1CCN(c2cccc(Cl)c2)CC1 | 499 nM | 725 nM | 1 | < 1

Source: ChEMBL document CHEMBL3232956, “Solid-supported synthesis, molecular modeling, and biological activity of long-chain arylpiperazine derivatives with cyclic amino acid amide fragments as 5-HT(7) and 5-HT(1A) receptor ligands” (Eur J Med Chem, 2014)
